Source: PubChem
RBBP9 inhibitor: human RBBP9 inhibitors, primary screen, biochemical, fluorescence polarization, FP-Rh probe, HTS; actives 0.2% (n = 220,000); AID 1515, 2009; Serine hydrolase RBBP9 (Homo sapiens), O75884; recombinant RBBP9; inhibition, % at 7.94 µM;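 active means inhibition above the campaign mean of all tested compounds plus 3 SD, cut at about 14% in these data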;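 further: plate controls were DMSO wells with RBBP9 for no effect and wells lacking RBBP9 protein for full effect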
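Measured by: FP readout at 525/598 nm; material: recombinant human RBBP9; also added: Serine-hydrolase probe FP-Rh, 375 nM pre-mixing; medium: Tris buffer pH 8.0, NaCl, Pluronic; replication: one well per compound; doses: one concentration, 7.94 µM nominal, 0.794% DMSO; timing: preincubation 30 min plus labeling 45 min at 25 °C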
Mcl1 Bid PPI: Mcl-1/Bid binding inhibitors, primary screen, biochemical, TR-FRET, 1536-well; AID 1021, 2008; inhibition, % at 21.7 µM; Induced myeloid leukemia cell differentiation protein Mcl-1 (Homo sapiens), Q07820; TR-FRET Mcl-1/Bid-Dy647 peptide binding; actives 0.97% (n = 220,000);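 active means compounds that cut the binding signal by more than half at the single screening dose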;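 further: His-tagged Mcl-1 with europium anti-His antibody binding Bid BH3 peptide; 0% = Mcl-1 plus peptide wells and 100% = peptide-only wells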
Target sequence (Q07820 whole entry, looked up): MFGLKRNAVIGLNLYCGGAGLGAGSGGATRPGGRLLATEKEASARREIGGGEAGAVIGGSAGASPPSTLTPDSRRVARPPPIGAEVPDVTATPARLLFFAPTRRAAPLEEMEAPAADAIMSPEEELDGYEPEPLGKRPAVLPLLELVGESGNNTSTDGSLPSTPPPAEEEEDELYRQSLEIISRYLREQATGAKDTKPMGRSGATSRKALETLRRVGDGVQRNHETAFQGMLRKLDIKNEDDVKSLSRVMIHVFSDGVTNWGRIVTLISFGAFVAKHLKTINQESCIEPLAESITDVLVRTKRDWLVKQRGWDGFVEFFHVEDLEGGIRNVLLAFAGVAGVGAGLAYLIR
Bim-Mcl-1: inhibitors of Bim peptide binding to Mcl-1, primary screen, biochemical, bead-based flow cytometry, multiplex; Bim peptide-Mcl-1 binding; Induced myeloid leukemia cell differentiation protein Mcl-1 (Homo sapiens), Q07820; inhibition, % at 10 µM; AID 1009, 2008; actives 0.1% (n = 190,000); in the data active means inhibition above about 40%;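 further: 0% = no compound tracer wells and 100% = peptide blocker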
MCL1-BIM inh: inhibitors of MCL1 binding to BIM-BH3, primary screen, biochemical, fluorescence polarization; actives 0.68% (n = 320,000); inhibition, % at 10.9 µM; GST-MCL1 / FITC-Bim-BH3 fluorescence polarization; Induced myeloid leukemia cell differentiation protein Mcl-1 (Homo sapiens), Q07820;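 active means inhibition above the mean inhibition of all tested compounds plus 3 SD, set per campaign, cut at about 40% in these data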;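 further: 0% = DMSO wells and 100% = unlabeled Bim-BH3 peptide control; higher means more loss of mP so more displacement of Bim peptide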
EBV gp42 inh: Epstein-Barr virus gp42 inhibitors, primary screen, biochemical, uHTS, fluorescence polarization; Fluorescence polarization binding assay, mP read-out; inhibition, % (tested at 21.74 µM); actives 0.42% (n = 220,000); AID 1085, 2008; in the data active means inhibition above about 50%
Target sequence (Q1HVG2 whole entry, looked up): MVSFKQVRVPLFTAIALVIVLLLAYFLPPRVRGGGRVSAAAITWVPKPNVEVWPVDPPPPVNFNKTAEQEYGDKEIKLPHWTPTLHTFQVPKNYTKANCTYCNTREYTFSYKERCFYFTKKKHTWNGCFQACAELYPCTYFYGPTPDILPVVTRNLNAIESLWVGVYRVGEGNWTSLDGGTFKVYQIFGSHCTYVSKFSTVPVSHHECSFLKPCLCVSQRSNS
Mcl1 Noxa PPI: Mcl-1/Noxa binding inhibitors, primary screen, biochemical, TR-FRET, 1536-well; actives 1.5% (n = 220,000); inhibition, % at 21.7 µM; TR-FRET Mcl-1/Noxa peptide binding, 2 h; AID 1022, 2008; Induced myeloid leukemia cell differentiation protein Mcl-1 (Homo sapiens), Q07820;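 active means compounds that cut the protein-peptide binding signal by more than 50% relative to plate controls in a single-dose test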;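 further: His-tagged Mcl-1 with rhodamine Noxa BH3 peptide and terbium anti-His antibody; 0% = Mcl-1 plus Noxa peptide wells and 100% = peptide-only wells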
* marks the source's active call; other numbers are inactive results; nt = not tested or not shown; + = active, no number. This is a sample that favours compounds with a hit; in the whole collection about 2.2% have one here.

SMILES	RBBP9 inhibitor	Mcl1 Bid PPI	Bim-Mcl-1	MCL1-BIM inh	EBV gp42 inh	Mcl1 Noxa PPI
Cc1cccc(NC(=S)N/N=C/c2cccc(O)c2)c1C	-6.4	-62.3	nt	-0.3	0.1	-19.3
Cc1ccc(C(NC(=O)C2CCCCC2)c2c(O)ccc3ccccc23)cc1 (configuration not stated)	-12.2	-6.5	-3.0	2.1	59.8*	0.6
Cc1cc(/C=N/Nc2ccc([N+](=O)[O-])cn2)c(C)n1-c1ccc(C(=O)O)cc1	4.2	65.5*	5.0	-33.4	61.4*	99.4*
Cc1cccc(OCCCC(=O)Nc2ccc(S(N)(=O)=O)cc2)c1	-3.2	1.0	-2.0	1.4	-1.8	6.0
CCn1nc([N+](=O)[O-])c2c(-c3nc4ccccc4o3)c(N)n(CCCOC)c2c1=O	-1.6	26.7	1.0	34.3	-7.9	52.0*
COCCCn1c(=S)[nH]c2sc3c(c2c1=O)CCCS3	-11.1	-89.0	-4.0	10.2	-2.9	65.1*
C=C(C)C(=O)Nc1cccc(C2=NOC3(C2)C[C@@H](C(N)=O)N(C(=O)C(=C)C)C3)c1 (some centres not stated)	nt	-62.7	nt	-20.1	-9.2	82.3*
COc1cccc(C(=O)CN(C(=O)c2ccc(Cl)cc2Cl)N2C(=O)c3ccccc3C2=O)c1	-3.7	-3.6	-7.0	-1.1	16.8	-1.7
O=C1C2CC=C(Cl)CC2C(=O)N1CCc1ccccc1 (configuration not stated)	-2.6	-7.3	0.0	40.7*	25.3	36.6
CCOC(=O)Cn1c2ccccc2n2nc(CCC(=O)O)c(=O)nc12	-1.9	-7.2	-2.0	-6.2	-3.9	3.3
O=C(CN1C(=O)C2CC=C(Cl)CC2C1=O)NCc1ccccc1 (configuration not stated)	-5.7	-20.0	1.0	42.1*	19.9	-3.9
COc1cc(OC)cc(C(=O)N(CCCN2C(=O)c3cccc4cccc(c34)C2=O)c2cccc(OC)c2)c1	3.1	83.7*	-3.0	-6.2	-25.8	-5.2
O=C(c1ccc(F)cc1)N1CCN(Cc2ccccc2Br)CC1	-0.1	59.8*	-9.0	0.5	-0.7	0.7
Cc1ccc(NC(=O)CNCCCN2CCOCC2)cc1S(=O)(=O)N1CCCCC1	-4.3	51.4*	nt	-4.6	7.4	21.7
O=C(CN1CCC(C(=O)c2ccc(Cl)cc2)CC1)NC1CCCC1	nt	nt	nt	1.0	nt	nt
CN(C)c1ccc(/C=N/NC(=O)COc2ccccc2)cc1	1.5	-37.6	-2.0	8.3	-4.2	34.3
COc1ccc(C2C(C#N)=C(N)OC3=C2C(=O)CC(C)(C)C3)cc1OC (configuration not stated)	-4.6	-10.2	-1.0	-2.8	-1.7	12.2
C=CCOC(=O)C1=C(C)Nc2nnnn2C1c1cccs1 (configuration not stated)	-5.9	-10.2	-1.0	-5.9	-3.5	24.3
O=C(N/N=C1\C(=O)c2cccc3cccc1c23)c1ccc(O)cc1	-6.5	-24.1	1.0	3.0	7.5	53.5*
CC1CCCC(C)N1CCNC(=O)C1CCN(S(=O)(=O)N2CCCCC2)CC1 (configuration not stated)	-3.3	101.8*	-2.0	4.2	-6.2	9.6
O=C(Cc1ccc(-c2ccccc2)cc1)NC1CCCC1	-1.5	-10.5	45.0*	2.6	-13.9	7.5
CC1CCCCN1CC(=O)Nc1ccc2c(c1)OC(F)(F)O2 (configuration not stated)	-3.4	-8.0	-1.0	-7.6	4.5	2.0
Cc1cc(NS(=O)(=O)c2ccc(NC(NC(=O)C(C(F)(F)F)C(F)(F)F)(C(F)(F)F)C(F)(F)F)cc2)no1	-8.4	70.7*	1.0	nt	34.7	40.1
CCOc1ccccc1-n1c(=O)c2ccccc2c2ccccc2c1=O	-14.6	54.2*	6.0	-3.3	16.1	10.0
CCCCc1nnc2c(N(C)S(=O)(=O)c3ccccc3)nc3ccccc3n12	-4.4	55.1*	nt	-0.5	-3.0	19.1
SMILES	RBBP9 inhibitor	Mcl1 Bid PPI	Bim-Mcl-1	MCL1-BIM inh	EBV gp42 inh	Mcl1 Noxa PPI
COc1ccc(C(=O)Oc2c(CN3CCOCC3)cc(Cl)c3cccnc23)cc1	-7.8	54.0*	-1.0	3.7	-4.0	26.7
C/C(=N\NC(=O)Cc1ccccc1)c1ccc(Cl)s1	nt	nt	nt	4.9	nt	nt
Cc1cc(C)c2nc(NNC(=O)c3cc(=O)c4ccccc4o3)sc2c1	-0.1	-44.2	2.0	-1.1	-6.5	64.8*
CCOC(=O)N1CCC(N2CCN(S(=O)(=O)c3ccc(Cl)cc3)CC2)CC1	-3.0	54.9*	2.0	-5.4	-4.3	23.5
CCc1nnc(NC(=O)c2sc3nc4c(cc3c2N)CCCCCC4)s1	-0.3	42.4	-4.0	-4.8	-2.7	53.2*
Cn1ccnc1-c1ccc(-c2nccn2C)cc1	nt	nt	nt	-0.6	nt	nt
COc1ccc(OCCOCCN2CCc3ccccc3C2)cc1	-2.9	61.7*	4.0	-0.6	-14.3	14.8
O=C(NC(=S)NCCC1=CCCCC1)c1ccccc1Br	-5.4	-53.4	-5.0	34.4	-7.6	68.4*
CNC(=O)c1cccc(NC(=O)CCCNC(=O)c2ccc(Cl)cc2)c1	nt	nt	nt	-20.9	nt	nt
COc1ccc(C(=O)Nc2nnc(S(=O)(=O)N(C)Cc3ccc(F)cc3)s2)cc1OC	nt	nt	nt	6.2	nt	nt
CCN(C1CCCCC1)S(=O)(=O)CCNC(=O)c1ccccc1	nt	nt	nt	-0.3	nt	nt
Nc1nccnc1C(=O)OCC(=O)C12CC3CC(CC(C3)C1)C2	nt	nt	nt	-2.6	nt	nt
Fc1cccc(Nc2nc(-c3ccncc3)nc3ccccc23)c1	-5.1	29.7	47.0*	-1.8	-12.1	26.0
O=C(NCCS(=O)(=O)N1CCCCCC1)c1ccc(F)cc1	nt	nt	nt	0.4	nt	nt
CCOC(=O)CNC(=O)N1CCCC(C(=O)c2cccc(Cl)c2)C1 (configuration not stated)	-10.5	-0.7	-1.0	-1.8	7.3	9.8
CN(C(=O)NC1CCCCC1)c1ccccc1	-4.5	-25.2	51.0*	2.2	-2.0	-6.5
COc1ccc(N2C(=O)N(Cc3cccc(F)c3)c3ccccc3S2(=O)=O)cc1	-14.1	-7.4	-3.0	nt	1.9	-1.3
COC(=O)C1=C(O)/C(=C\c2ccc(CNC(=O)C(=O)Nc3ccc(C)c(C)c3)o2)N=C1C	-8.4	34.0	7.0	28.2	-13.3	55.1*
COC(=O)c1cc(C(=O)OCC(=O)NCc2ccc3c(c2)OCO3)cc([N+](=O)[O-])c1	-4.0	2.1	-6.0	-5.9	-13.6	2.6
